High-throughput results deposited in PubChem BioAssay by several laboratories.
Yeast lifespan up = compounds extending yeast replicative lifespan, primary screen, S. cerevisiae, OD615. S. cerevisiae growth with nicotinamide; deaD strain in restrictive glucose medium. hit rate 0.68% among 130,000. inhibition of the nicotinamide effect, % at 10 µM;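 active = inhibition above a set limit, placed 3 SD over the median of all compounds, cut at about 26% in these data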;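 note: 0% = nicotinamide-treated wells and 100% = cells grown without nicotinamide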
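Assay system: engineered S. cerevisiae DeaD replicative-lifespan strain, galactose-grown log-phase cells; Buffer or medium: CSMM-D glucose medium, restrictive; Probe or stimulus: nicotinamide 1.5 mM; Compound: single dose 10 µM compound, 0.25% DMSO; Schedule: 4 h preincubation then 48 h treatment at 30 °C; Technique: OD615 measurement.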
Yeast growth inh = growth inhibitors of yeast BB579 in restrictive medium, primary screen, yeast lifespan-shortening project, S. cerevisiae; OD615, 48 h; inhibition, % at 10 µM; hit rate 0.51% among 140,000; AID 804, 2007;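 active = inhibition above a set limit, 3 SD over the mean compound inhibition, cut at about 44% in these data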
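Test system: DeaD yeast strain BB579 / Buffer or medium: restrictive glucose-based CSMM-D medium / Doses: single 10 µM dose / Schedule: 4 h cell preincubation, 48 h compound exposure, 30 °C humidified / Technique: culture absorbance at 615 nm / Controls: amphotericin B positive control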
RAM network inh = inhibitors of the yeast RAM network, primary screen, dse1pr::URA3 reporter, 5-FOA selection; AID 868, 2007; S. cerevisiae dse1pr::URA3 reporter, 5-FOA growth OD615, 2 d; analog-sensitive cbk1-as2 kinase mutant strain; hit rate 1.8% among 190,000; inhibition, % at 50 µM;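 active = inhibition above a set limit, 3 SD over mean compound inhibition, cut at about 8.4% in these data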;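 note: 0% = DMSO-only wells with no growth and 100% = 10 µM 1-NA-PP1 full growth; inhibition rescues growth on 5-FOA so higher OD means more RAM inhibition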
b-catenin transl = modulators of beta-catenin nuclear translocation, primary screen, imaging, HeLa cells, immunofluorescence, high-content. nuclear translocation activity, % at 5 µM. hit rate 0.3% among 190,000. AID 1665, 2009;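 active = nuclear translocation activity above 50% at 5 µM, with a well cell count of 50 or more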;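 note: per-cell ratio of nuclear to cytoplasmic median beta-catenin stain intensity; plate controls were DMSO negative control for no effect and GSK-3 inhibitor IX positive control for full effect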
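Test system: human HeLa cell line; Doses: 5 µM primary, 0.02–20 µM confirmation; Incubation: 24 h compound exposure, 37°C; Detection: beta-catenin immunofluorescence imaging with DAPI; Read-out: beta-catenin nuclear/cytoplasmic ratio, % activation.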
MT stabilizer = microtubule stabilizers in HeLa cells, primary screen, imaging, high-content imaging; hit rate 0.83% among 200,000; % tubulin-high responders, % at 10 µM; AID 2205, 2009; HeLa tubulin immunostaining HCS, 24 h; share of cells brighter than vehicle mean+2SD;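 active = plate Z-score above 3 for both tubulin-high and condensed-nucleus cell shares, with cell loss under 80%, at 10 µM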;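 note: anti alpha tubulin signal scored within the nucleus-defined area of each cell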
HMGR II inh = inhibitors of E. faecalis class II HMGR, primary screen, biochemical, Enterococcus faecalis | HMG-CoA reductase (Enterococcus faecalis, mvaE) | purified E. faecalis HMGR, NADPH absorbance 340 nm kinetic | inhibition, % at 10 µM | hit rate 0.41% among 190,000;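 active = inhibition above a set limit, the median over all tested compounds plus 3 SD, cut at about 9.5% in these data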;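 note: enzyme runs in reverse so mevalonate oxidation gives rising NADPH absorbance; 0% = complete reaction with DMSO and 100% = background rate lacking mevalonate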
* hit, by the source's call. In the library only some 3.5% were active in any assay of this set; here they are far more common.

How did Nc1nn(-c2ccccc2)c(N)c1N=Nc1ccc2c(c1)OCO2 do in these assays?
Yeast lifespan up: -4.5; Yeast growth inh: -32.5; RAM network inh: -1.0; b-catenin transl: 77.8*; MT stabilizer: 24.6*; HMGR II inh: -4.3

Results for COc1ccc(N)c2c1C(=O)c1ccccc1C2=O ?
Yeast lifespan up: -8.9; Yeast growth inh: 70.6*; RAM network inh: -0.1; b-catenin transl: -0.9; MT stabilizer: 1.2; HMGR II inh: 1.4

How did CCOc1ccccc1NC(=O)CC(O)(C(F)(F)F)C(F)(F)F do in these assays?
Yeast growth inh: -10.5; RAM network inh: -0.5; MT stabilizer: 2.4; HMGR II inh: 2.1

What do the screens show for `CCOC(=O)c1sc(=S)sc1SCc1cccc(C(F)(F)F)c1`?
Yeast lifespan up: 0.3; Yeast growth inh: -50.8; RAM network inh: 8.9*; b-catenin transl: 2.6; MT stabilizer: 0.8; HMGR II inh: -3.0

Results for CC1(C)CC(=O)C(C=NCCN2CCN(C(=S)Nc3ccccc3)CC2)=C(O)C1 ?
Yeast lifespan up: -17.5; Yeast growth inh: -19.0; RAM network inh: 0.7; b-catenin transl: -0.5; MT stabilizer: 1.0; HMGR II inh: -2.9

Results for CCC1CCC(NC(=O)Nc2cccc(OC)c2)CC1 (stereo not drawn) ?
RAM network inh: 7.3; b-catenin transl: 1.2; MT stabilizer: 2.8; HMGR II inh: -2.5

How did CCOC(=O)c1cnc(SC)nc1Nc1cccc2ccccc12 do in these assays?
Yeast growth inh: -2.0; RAM network inh: 7.2; b-catenin transl: -0.5; MT stabilizer: 3.9; HMGR II inh: -1.0

Results for Cc1nn(-c2ccccc2)c2[nH]c(=O)c(CNc3ccc(N4CCOCC4)cc3)cc12 ?
Yeast lifespan up: 23.2; Yeast growth inh: -84.5; RAM network inh: 2.6; b-catenin transl: 0.6; MT stabilizer: 52.3*; HMGR II inh: 1.0

What do the screens show for `O=C(NC1CCCCC1)C1CCN(S(=O)(=O)c2cccc3cccnc23)CC1`?
Yeast lifespan up: -7.9; Yeast growth inh: 2.5; RAM network inh: 1.9; b-catenin transl: 0.6; MT stabilizer: 4.6; HMGR II inh: -9.2

How did COc1cccc(C(=O)/C=C/c2ccc(OCC#N)c(OC)c2)c1 do in these assays?
Yeast lifespan up: 0.0; Yeast growth inh: -32.9; RAM network inh: 2.5; b-catenin transl: 0.9; MT stabilizer: 2.7; HMGR II inh: 1.6

What do the screens show for `CCOC(=O)c1ccc(NC(=O)c2cn(-c3ccccc3)nc2-c2ccncc2)cc1`?
Yeast lifespan up: -17.0; Yeast growth inh: -17.9; RAM network inh: 1.8; b-catenin transl: -5.8; MT stabilizer: 0.9; HMGR II inh: -0.8

Results for COc1ccc(OC)c(CC(NC(C)=O)C(=O)NC2CCN(c3nc(OC)nc(OC)n3)CC2)c1 (stereo not drawn) ?
RAM network inh: 0.8; b-catenin transl: -4.6; MT stabilizer: 2.9; HMGR II inh: -6.1

Results for CC1CCN(CCNC(=S)Nc2ccc(Cl)cc2)CC1 ?
RAM network inh: 1.2; b-catenin transl: -2.3; MT stabilizer: 4.4; HMGR II inh: -2.4

Results for CCCn1cc(CN2CCC(N3CCC(C(=O)N4CCOCC4)CC3)CC2)c(C)n1 ?
b-catenin transl: 1.4

Results for Cc1cccc(OCCCCc2c(C)n[nH]c2C)c1C ?
Yeast lifespan up: -19.3; Yeast growth inh: 69.1*; RAM network inh: -0.3; b-catenin transl: 4.6; MT stabilizer: 5.8; HMGR II inh: 4.2

Results for CC(=O)c1ccccc1OC(=O)CCN1C(=O)c2ccccc2C1=O ?
RAM network inh: 0.2; b-catenin transl: -1.3; MT stabilizer: 5.8; HMGR II inh: 13.1*

What do the screens show for `Cc1nn(-c2ccccc2)c(C)c1/C=C/C(=O)OCC(=O)Nc1ncc(C(F)(F)F)cc1Cl`?
Yeast lifespan up: -2.1; Yeast growth inh: -31.1; RAM network inh: 1.3; b-catenin transl: 1.6; MT stabilizer: 2.1; HMGR II inh: 2.6

Results for CCc1cc(C(=O)OC)c(NC(=O)c2cc(Br)cs2)s1 ?
Yeast lifespan up: -13.6; Yeast growth inh: -32.5; RAM network inh: 10.3*; b-catenin transl: 1.8; MT stabilizer: 3.2; HMGR II inh: -0.8

What do the screens show for `Cc1cc(C)c(-n2c(SCCS(=O)(=O)c3ccc(F)cc3)n[nH]c2=O)c(C)c1`?
b-catenin transl: -2.3

Results for CC1=Nc2cc(C(=O)NCCCOC(C)C)ccc2Sc2ccccc21 ?
RAM network inh: 1.3; b-catenin transl: 14.7; MT stabilizer: 23.8*; HMGR II inh: -4.3

How did COc1ccc(SCCC(=O)NCc2ccncc2)cc1 do in these assays?
b-catenin transl: 0.9

Results for Cc1ccc(NC(=S)Nc2ccc(Cl)c(Cl)c2)c(OC(F)F)c1 ?
Yeast lifespan up: -8.1; Yeast growth inh: 85.4*; RAM network inh: -1.7; b-catenin transl: -1.4; MT stabilizer: 5.3; HMGR II inh: -0.8

Results for COc1ccc(-c2csc(NC(=S)NC(=O)/C=C/c3ccco3)n2)cc1OC ?
Yeast lifespan up: 4.0; Yeast growth inh: -18.3; RAM network inh: 9.7*; b-catenin transl: 52.5*; MT stabilizer: 2.5; HMGR II inh: 0.2

How did Clc1c(Cl)c(Cl)c2n[nH]nc2c1Cl do in these assays?
b-catenin transl: -1.4

Results for Cc1cc(=O)[nH]c(N/N=C/C(C)c2ccccc2)n1 (stereo not drawn) ?
b-catenin transl: -0.2

What do the screens show for `COc1ccc(C(=O)/C=C/c2ccc(OC3CSC3)cc2)cc1OC`?
Yeast lifespan up: -6.7; Yeast growth inh: -19.4; RAM network inh: 8.6*; b-catenin transl: 0.1; MT stabilizer: 5.2; HMGR II inh: 1.7

Results for Cc1cc(C)c(C#N)c(SCC2COc3ccccc3O2)n1 (stereo not drawn) ?
Yeast lifespan up: -13.5; Yeast growth inh: -57.0; RAM network inh: 8.5*; b-catenin transl: 0.6; MT stabilizer: 1.9; HMGR II inh: -5.9

Results for O=C(NC(CCl)c1ccccc1)c1ccc(Cl)cc1 (stereo not drawn) ?
RAM network inh: -0.5; b-catenin transl: -0.4; MT stabilizer: 1.0; HMGR II inh: -3.6

How did Cn1c(=O)n(C)c2cc(/C=N/N=C3/NC(=O)C(CC(=O)O)S3)ccc21 (stereo not drawn) do in these assays?
RAM network inh: 1.2; b-catenin transl: -0.5; MT stabilizer: 6.2; HMGR II inh: 0.6

Results for CC/C(=C1/C(=O)CC(C)(C)C(C(=O)OC)C1=O)N1CCCC1 (stereo not drawn) ?
Yeast lifespan up: 29.8*; Yeast growth inh: -21.2; RAM network inh: 0.8; b-catenin transl: -2.6; MT stabilizer: 2.5; HMGR II inh: -3.1
